Measured values: ChEMBL document CHEMBL4699650, “SAR Investigation and Discovery of Water-Soluble 1-Methyl-1,4-dihydroindeno[1,2-c]pyrazoles as Potent Tubulin Polymerization Inhibitors” (J Med Chem, 2020)

Experiments:
HepG2 [1] = experiment: Induction of apoptosis in human HepG2 cells assessed as early apoptotic cells at 20 nM incubated for 24 hrs by Annexin V-PE and 7-AAD staining based flow cytometry (reference value: 4.16 %); assay type: functional
In short: (§1)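 HepG2 cells seeded at 3 × 10⁵ cells/well, adhered overnight, exposed at 5, 10 or 20 nM for 12 or 24 h. Harvested into Annexin V binding buffer and stained with annexin V-PE and 7-AAD for 15 min at room temperature in the dark, then analysed by flow cytometry. Gates: live (−/−), early apoptotic (+/−), late apoptotic (+/+), necrotic (−/+).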

HCT-116 = experiment: Antiproliferation activity against human HCT116 cells assessed as cell growth inhibition measured after 72 hrs by MTT assay; assay type: functional
In short: (§2)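 Cells grown in RPMI-1640 with 10% FBS at 37 °C, 5% CO2, seeded at 4−7 × 10³ cells/well and left to adhere overnight. Exposed to a range of concentrations for 72 h, then MTT (2.5 mg/mL stock) added for 4 h. Formazan dissolved in DMSO and absorbance read at 570 nm. GI50 taken as the concentration giving 50% growth inhibition, reported as mean ± SD of at least three independent experiments.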

[2] = Toxicity in Balb/c nude mouse xenografted with human HepG2 cells assessed as adverse signs at 5 to 10 mg/kg, iv administered every 2 days for 21 days; assay type: organism-based; conditions: in vivo, 504 h, dose 5-10 mg/kg, time 21 day
[3] = Toxicity in Balb/c nude mouse xenografted with human HepG2 cells assessed as change in body weight at 5 mg/kg, iv administered every 2 days for 21 days (reference value: 7.8 % ); assay type: organism-based; conditions: in vivo, 504 h, time 21 day
HepG2 [4] = experiment: Induction of cell cycle arrest in human HepG2 cells assessed as accumulation in G1 phase at 10 nM incubated for 24 hrs by propidium iodide staining based flow cytometry (reference value: 60.76%); assay type: functional
[5] = Toxicity in Balb/c nude mouse xenografted with human HepG2 cells assessed as change in body weight at 25 mg/kg, po qd administered for 21 days measured at 3 days interval during compound dosing (reference value: - 17.2 % ); assay type: organism-based; conditions: in vivo, 504 h, time 21 day
In short: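 Nude mice received 200 μL PBS with HepG2 cells (1 × 10⁷ cells/mL) subcutaneously in the right armpit. At 90 mm³ tumour volume, randomized to 5 per group. Dosed 25 mg/kg as a 2.5 mg/mL distilled-water solution, intragastric once daily for 21 days; distilled water as vehicle. Body weight recorded every 3 days; change given as initial vs end weight.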

HepG2 [6] = experiment: Antiproliferation activity against human HepG2 cells assessed as cell growth inhibition measured after 72 hrs by MTT assay; assay type: functional; in short: as §2
HepG2 [7] = experiment: Induction of apoptosis in human HepG2 cells assessed as early apoptotic cells at 10 nM incubated for 24 hrs by Annexin V-PE and 7-AAD staining based flow cytometry (reference value: 4.16 %); assay type: functional; in short: as §1
HepG2 [8] = experiment: Antitumor activity against human HepG2 cells xenografted in iv dosed Balb/c nude mouse assessed as tumor growth inhibition administered every 2 days for 21 days; assay type: functional, organism-based; conditions: time 21.0 day
In short: (§3)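 Nude mice received 200 μL PBS containing HepG2 at 1 × 10⁷ cells/mL subcutaneously in the right armpit. Randomised at 90 mm³ tumour volume, five per group. Compound given iv as a 2.0 mg/mL solution in distilled water, 5 or 10 mg/kg every two days for 21 days, with a water vehicle group. Tumour volume (L × W²/2) and body weight recorded every 3 days. Inhibition = (1 − RTV treated/RTV vehicle) × 100%.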

HepG2 [9] = experiment: Antitumor activity against human HepG2 cells xenografted in Balb/c nude mouse assessed as reduction in tumor volume at 10 mg/kg, iv administered every 2 days for 21 days and measured at 3 days interval during compound dosing; assay type: functional; set-up: scale not given: the % may be the effect or the level left; conditions: time 21 day; in short: as §3
HepG2 [10] = experiment: Induction of apoptosis in human HepG2 cells assessed as late apoptotic cells at 10 nM incubated for 24 hrs by Annexin V-PE and 7-AAD staining based flow cytometry (reference value: 2.33 %); assay type: functional; in short: as §1
HepG2 [11] = experiment: Induction of cell cycle arrest in human HepG2 cells assessed as accumulation in G2/M phase at 5 nM incubated for 24 hrs by propidium iodide staining based flow cytometry (reference value: 12.59%); assay type: functional
HepG2 [12] = experiment: Induction of apoptosis in human HepG2 cells assessed as necrotic cells at 5 nM incubated for 24 hrs by Annexin V-PE and 7-AAD staining based flow cytometry (reference value: 0.34 %); assay type: functional; in short: as §1
HepG2 [13] = experiment: Induction of cell cycle arrest in human HepG2 cells assessed as accumulation in S phase at 20 nM incubated for 24 hrs by propidium iodide staining based flow cytometry (reference value: 26.65%); assay type: functional
HepG2 [14] = experiment: Induction of apoptosis in human HepG2 cells assessed as late apoptotic cells at 20 nM incubated for 24 hrs by Annexin V-PE and 7-AAD staining based flow cytometry (reference value: 2.33 %); assay type: functional; in short: as §1
HepG2 [15] = experiment: Induction of cell cycle arrest in human HepG2 cells assessed as accumulation in G2/M phase at 10 nM incubated for 24 hrs by propidium iodide staining based flow cytometry (reference value: 12.59%); assay type: functional
[16] = Aqueous solubility of compound in DMSO at pH 7.4 by HPLC analysis; assay type: physicochemical; conditions: aqueous medium
In short: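 Solubility measured at pH 7.4. DMSO stock (10 mg/mL) diluted in methanol to five levels to build an HPLC peak-area standard curve. Compound added to 1 mL buffer to make a saturated solution, and the peak area of that solution analysed by HPLC on a C18 column. Solubility calculated from the standard curve.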

HepG2 [17] = experiment: Induction of apoptosis in human HepG2 cells assessed as increase in Bax expression incubated for 24 hrs by Western blot analysis; assay type: functional, cell-based; conditions: dose nM 2.5-20, time 24.0 hrs
In short: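 Lysates (20 μg protein) separated by 10% PAGE and blotted to PVDF. Probed for Bax, Bcl-2, cleaved caspase-3 and cleaved PARP, detected by ECL and quantified by densitometry.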

HepG2 [18] = experiment: Induction of apoptosis in human HepG2 cells assessed as live cells at 20 nM incubated for 12 hrs by Annexin V-PE and 7-AAD staining based flow cytometry (reference value: 92.1%); assay type: functional; in short: as §1
HepG2 [19] = experiment: Induction of apoptosis in human HepG2 cells assessed as late apoptotic cells at 20 nM incubated for 12 hrs by Annexin V-PE and 7-AAD staining based flow cytometry (reference value: 2.79%); assay type: functional; in short: as §1
HepG2 [20] = experiment: Induction of apoptosis in human HepG2 cells assessed as live cells at 5 nM incubated for 12 hrs by Annexin V-PE and 7-AAD staining based flow cytometry (reference value: 92.1%); assay type: functional; in short: as §1
HepG2 [21] = experiment: Inhibition of cell migration in human HepG2 cells at 10 nM measured after 24 hrs by inverted light microscopy method based wound healing assay relative to control; assay type: functional
In short: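 Confluent HepG2 monolayer (seeded 3 × 10⁵ cells/well) scratched with a pipette tip and washed with PBS. Incubated in serum-free DMEM with compound at 2.5, 5 or 10 nM for 24 h; CA-4 run in parallel, DMSO as vehicle. Wound imaged at 0 and 24 h by inverted microscope and compared with control.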

## CCOc1cccc(Nc2nn(C)c3c2Cc2cc(OCC)c(OCCCN)cc2-3)c1
HepG2 [1]
  Activity: 36.6%
HCT-116
  GI50: 2.4 nM
[2]
  Activity: Non-Toxic
[3]
  Activity: 8.4%
HepG2 [4]
  Activity: 17.07%
[5]
  Activity: -18.5%
HepG2 [6]
  GI50: 2.4 nM
HepG2 [7]
  Activity: 16.7%
HepG2 [8]
  Activity: Dose-dependent effect
HepG2 [9]
  Activity: 68%
HepG2 [10]
  Activity: 7.19%
HepG2 [11]
  Activity: 19.78%
HepG2 [12]
  Activity: 0.32%
HepG2 [13]
  Activity: 8.43%
HepG2 [14]
  Activity: 10.7%
HepG2 [15]
  Activity: 56.07%
[16]
  solubility: > 1000 µg/mL
HepG2 [17]
  Activity: Dose-dependent effect
HepG2 [18]
  Activity: 77.7%
HepG2 [19]
  Activity: 6.42%
HepG2 [20]
  Activity: 90.4%
HepG2 [21]
  inhibition at 0.01 µM: 58%
